High-throughput results: PubChem BioAssay, several laboratories
Hits are enriched below; roughly 11% of the tested compounds scored in any of these assays.
Diaphorase inh: diaphorase inhibition or chemical oxidation counter-screen | diaphorase resazurin-to-resorufin fluorescence, NADH, 16 min; bacterial (C. kluyveri) enzyme, not human | inhibition, % at 20 µM | hit rate 0.69% among 190,000 | AID 1217;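 active = primary screen inhibition at 20 µM above a set limit, cut at about 50% in these data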;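 note: plate controls were DMSO with full reaction for no effect and wells lacking NADH for full effect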
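Test system: Clostridium kluyveri diaphorase enzyme / Quantity: diaphorase at 0.14 U/mL in enzyme working solution / Incubation: 16-min room-temperature incubation before reading / Benchmarks: NADH-free wells as positive control, DMSO-only neutral wells / Signal: resorufin fluorescence 544/590 nm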
Diaphorase act: diaphorase activation or chemical reduction counter-screen; Diaphorase/resazurin coupled assay, resorufin fluorescence, 16 min; hits give high values; 1 = vehicle wells, 0 = NADH-free wells; activation factor at 20 µM; hit rate 0.005% among 190,000;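 active = diaphorase activity raised at least twofold by the compound at 20 µM; inactive = activation factor below 2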
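Test system: Clostridium kluyveri diaphorase, purified enzyme. Buffer or medium: 50 mM HEPES pH 7.4 buffer plus MgCl2 and Tween 20. Also added: 0.114 mM NADH and 0.1 mM resazurin, final amounts. Dosing: compound 20 µM once, DMSO 1%. Schedule: 16 min enzyme reaction, ambient temperature. Detection: fluorescence of resorufin, 544 nm excitation, 590 nm emission.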
G6PDH CS: inhibits Leuconostoc G6PDH, flagging false hits in G6PDH-based assays | hit rate 0.12% among 200,000 | inhibition, % at 5 µM | Purified L. mesenteroides G6PDH, diaphorase/resazurin coupled fluorescence, 45 min
L major viab: reduces viability of Leishmania major promastigotes. resazurin fluorescence viability. inhibition, % at 10 µM. hit rate 9% among 200,000;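 note: promastigotes grown with compound for 44 hours at 28 °C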
WT yeast gro inh: growth inhibition of WT yeast, mitochondrial fusion screen; mitochondrial fusion phenotypic screen, WT strain; inhibition, % at 10 µM; hit rate 2.1% among 190,000; AID 1362; in the data active = inhibition above about 58%; tested in S. cerevisiae
Numbers without * were called inactive; . = no result shown. Cut-off read from the data, not from the text of the source, unless noted: active = inhibition above about 50%; inactive = the rest.

SMILES	Diaphorase inh	Diaphorase act	G6PDH CS	L major viab	WT yeast gro inh
Cc1nn(C)c(C)c1/C=N/NC(=O)c1csc2ccccc12	13.5	0.9	-21.3	-3.1	7.8
CC(=O)NC(c1ccccc1)c1c(O)ccc2ccccc12 (configuration not stated)	.	.	13.3	37.3	-2.9
Cc1ccc(N2CC(C(=O)Nc3ccc(C)c(S(=O)(=O)N(C)C)c3)CC2=O)cc1 (configuration not stated)	-7.7	1.1	5.3	3.6	3.7
Cc1ccc2[nH]c3c(N4CCCCCC4)ncnc3c2c1	7.3	0.9	-35.1	60.0*	-1.4
CCOC(=O)c1ccc(NC(=S)N(CCCN2CCCCC2)Cc2ccco2)cc1	14.3	0.9	-4.2	92.9*	9.5
Cc1ccc(S(=O)(=O)c2c(C)cc(C)nc2N2CCCCC2)cc1	5.8	0.9	6.9	42.0	53.8
COc1cc2nc(=S)n3[nH]c(CCn4nc(C)cc4C)nc3c2cc1OC	91.6*	0.1	16.8	-0.9	-7.3
O=C(CCCn1c(=O)oc2ccccc21)NC1CCCCCC1	1.7	1	-1.1	0.8	7.8
CC1=C(C(=O)Nc2ccccc2)C(c2cccnc2)n2nc(-c3cccnc3)nc2N1 (configuration not stated)	11.9	0.9	3.4	14.4	.
C=C(C)CN=C1NN=C(c2cc(C)n(-c3ccc(C)cc3)c2C)CS1	12.7	0.9	-3.5	91.1*	5.1
Cc1cccc(Nc2cc(C)c3c(O)cccc3n2)c1C	1.5	1	15.2	99.2*	70.4
COC(=O)c1ccccc1OCCN1CCCCCC1	4.8	1	15.6	5.2	-4.8
COCCCNC(=O)c1cccn2c(=O)c3cc4ccccc4cc3nc12	14.6	0.9	27.8	89.6*	44.3
COc1ccc2c(c1)[nH]c1c(N3CCN(Cc4ccc5c(c4)OCO5)CC3)ncnc12	4.2	1	1.3	78.3*	1.2
C=CCNC1=C(Cl)C(=O)c2ccccc2C1=O	3.9	1	41.9	48.0	17.2
Cc1ccc(NC(CNS(=O)(=O)c2ccc(Cl)cc2)c2ccccc2)cc1 (configuration not stated)	26.5	0.7	6.1	53.5*	87.7*
O=C(O)CC(=O)Nc1cc(Cl)ccc1O	11.0	0.9	2.9	0.6	-8.9
C=CCc1cc(Cl)ccc1OCCCNC(C)C	8.6	0.9	5.0	99.7*	12.4
Cc1cc(C)nc(/N=C(\N)Nc2ccccc2-c2ccccc2)n1	6.0	0.9	12.2	95.5*	0.0
O=C(CSc1n[nH]c(-c2cc(Cl)ccc2Cl)n1)NCCN1C(=O)CSC1=O	13.5	0.9	-5.9	-1.1	-21.1
COCCCNC(=O)C(=O)N/N=C/c1ccc(OCC(=O)Nc2cccc(Cl)c2C)c(OC)c1	19.0	0.8	5.8	10.4	8.6
C=CCNC(=O)Nc1ccc(Cl)cn1	9.5	0.9	0.6	-6.2	13.6
Cc1ccc(-c2csc(NC(=O)c3cc([N+](=O)[O-])ccc3N3CCOCC3)n2)cc1	-5.0	1.1	6.2	5.3	13.9
Fc1ccccc1N1CCN(Cc2cccnc2)CC1	12.7	0.9	-6.4	-9.2	-19.7
Cc1ccc(-n2c(-c3ccccc3)cc(/C=N/NC(=O)CC#N)c2-c2ccccc2)cc1	0.0	1	5.9	6.0	73.0*
SMILES	Diaphorase inh	Diaphorase act	G6PDH CS	L major viab	WT yeast gro inh
COC(=O)c1ccccc1NC(=O)NC1CCN(Cc2ccccc2)CC1	9.5	0.9	-21.5	-2.1	-4.8
Cc1ccccc1Cn1cnc2c(cnn2C(C)(C)C)c1=O	8.9	0.9	2.0	59.0*	-3.7
Cc1ccc(Cl)cc1NC(=S)NCc1cccn1C	0.0	1	-17.5	50.6*	6.9
COc1ccc(/C=N/Nc2ccc(C(=O)O)cc2)cc1Br	-5.5	1.1	8.0	15.4	-1.6
COc1cc(CNCc2ccccn2)ccc1OCc1ccc(Cl)cc1	-8.1	1.1	-11.3	96.2*	5.9
Cc1ccc(-n2nc3c(N4CCN(c5ccccc5)CC4)nnc(C)c3c2C)cc1	.	.	.	23.3	.
Cc1ccccc1C(=O)N/N=C/c1ccsc1C	1.0	1	-6.0	6.8	-20.9
Cn1c(/C=N/Nc2nc3ccccc3[nH]2)nc2ccccc21	-18.4	1.2	4.7	100.5*	63.5
O=C(NCC1CCCO1)C(c1cccs1)N(Cc1ccccc1)C(=O)c1ccc(-c2ccccc2)[nH]1 (configuration not stated)	20.5	0.8	-5.3	68.1*	49.0
COc1cccc(C(=O)/C=C/c2ccc(OCC#N)c(OC)c2)c1	11.8	0.9	-7.8	99.7*	-19.0
CC(C(=O)NC1CCCc2ccccc21)N1CCN(Cc2ccc3c(c2)OCO3)CC1 (configuration not stated)	4.5	1	10.3	86.2*	4.7
Cc1ccc(N=Nc2c(C)[nH]n(C(N)=S)c2=O)cc1	20.5	0.8	2.1	29.4	55.5
CCOC(=O)N/N=C/c1ccc(N(CC)CC)cc1O	27.9	0.7	10.7	-11.8	6.3
O=C(O)c1cccc(NC(=O)C23CC4CC(C2)CC(n2cnc(Cl)n2)(C4)C3)c1	14.8	0.9	-0.2	-2.9	-11.9
COC(=O)C1=C(N)Oc2cc(C)[nH]c(=O)c2C1c1cccnc1 (configuration not stated)	0.3	1	4.9	18.0	10.2
Cc1ccc(-c2cc(C(F)F)n3ncc(C(=O)N4CCc5ccccc5C4)c3n2)cc1	24.0	0.8	10.3	39.1	76.9*
Cc1nc2ncnn2c(C)c1CCC(=O)N1CCN(c2ccccn2)CC1	-7.6	1.1	2.8	1.1	1.9
COCCNC(=S)NC1CC2CCCC(C1)N2Cc1ccco1 (configuration not stated)	-1.0	1	12.5	-5.6	6.8
CC1CN(C(=O)/C=C/c2ccc([N+](=O)[O-])s2)CC(C)O1 (configuration not stated)	12.5	0.9	6.9	82.4*	9.7
Cc1ccccc1NC(=S)N(Cc1ccccn1)Cc1ccccc1Cl	6.7	0.9	1.6	39.7	68.6*
CCn1c2ccccc2c2nc3cc(S(=O)(=O)N4CCOCC4)ccc3nc21	18.7	0.8	0.0	14.3	25.2
Cc1c(Br)c([N+](=O)[O-])nn1CC(=O)NCCc1c[nH]c2ccccc12	4.1	1	-8.0	68.7*	2.2
Cc1cc(Cl)c(OCCOCCN2CCCCC2)c(Br)c1	9.9	0.9	3.5	97.3*	-3.2
C=CCc1ccc(OCCN2CCc3ccccc3C2)c(OC)c1	6.2	0.9	6.5	83.2*	11.5
COc1ccc(-n2cc(CNC3CCN(C)CC3)c(-c3cccc(F)c3)n2)cc1	-57.4	1.6	14.8	100.5*	59.0*
